In brackets after ≈: the same amount, converted by molar mass.
Key:
[1] = system: Clostridium paraputrificum; assay: Antimicrobial activity against Clostridium paraputrificum under anaerobic conditions after 44 hrs by CLSI-M11-47 protocol based agar dilution method; assay type: functional
Summary of the method: (§1)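 Reference agar dilution per CLSI M11-A7 with plates made on test day. Clinical isolates were stored at −70°C in 20% skim milk, subcultured twice, and 48-h cell paste was suspended in brucella broth to 0.5 McFarland. About 10^5 CFU/spot was applied with a Steers replicator. Plates were incubated 44 h at 37°C anaerobically. MIC was the lowest concentration giving complete inhibition or marked growth reduction versus the drug-free control.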

[2] = system: Prevotella corporis; assay: Antimicrobial activity against Prevotella corporis under anaerobic conditions after 44 hrs by CLSI-M11-47 protocol based agar dilution method; assay type: functional
Summary of the method: (§2)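 Clinical isolates were stored at −70°C in 20% skim milk and identified phenotypically or by partial 16S rRNA sequencing. Each strain was subcultured twice from frozen stock. Cell paste from 48-h cultures was suspended in brucella broth to a 0.5 McFarland standard. About 10^5 CFU per spot were applied by Steers replicator to agar dilution plates prepared on the day of testing. Plates were incubated 44 h at 37°C in an anaerobic chamber. MIC was taken as the lowest concentration giving complete inhibition or marked reduction of growth versus the drug-free control.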

[3] = system: Porphyromonas asaccharolytica; assay: Antimicrobial activity against Porphyromonas asaccharolyticus under anaerobic conditions after 44 hrs by CLSI-M11-47 protocol based agar dilution method; assay type: functional; summary of the method: as §2
[4] = system: Schaalia odontolytica; assay: Antimicrobial activity against Actinomyces odontolyticus under anaerobic conditions after 44 hrs by CLSI-M11-47 protocol based agar dilution method; assay type: functional; summary of the method: as §1
[5] = system: Enterocloster clostridioformis; assay: Antimicrobial activity against Clostridium clostridioforme under anaerobic conditions after 44 hrs by CLSI-M11-47 protocol based agar dilution method; assay type: functional; summary of the method: as §1
[6] = system: Parabacteroides merdae; assay: Antimicrobial activity against Bacteroides merdae under anaerobic conditions after 44 hrs by CLSI-M11-47 protocol based agar dilution method; assay type: functional; summary of the method: as §1
[7] = system: Bacteroides fragilis; assay: Antimicrobial activity against Bacteroides fragilis under anaerobic conditions after 44 hrs by CLSI-M11-47 protocol based agar dilution method; assay type: functional; summary of the method: as §1
[8] = system: Fusobacterium necrophorum; assay: Antimicrobial activity against Fusobacterium necrophorum under anaerobic conditions after 44 hrs by CLSI-M11-47 protocol based agar dilution method; assay type: functional; summary of the method: as §1
[9] = system: Clostridium baratii; assay: Antimicrobial activity against Clostridium baratii under anaerobic conditions after 44 hrs by CLSI-M11-47 protocol based agar dilution method; assay type: functional
[10] = system: Gemella morbillorum; assay: Antimicrobial activity against Gemella morbillorum under anaerobic conditions after 44 hrs by CLSI-M11-47 protocol based agar dilution method; assay type: functional; summary of the method: as §2
[11] = system: Prevotella intermedia; assay: Antimicrobial activity against Prevotella intermedia under anaerobic conditions after 44 hrs by CLSI-M11-47 protocol based agar dilution method; assay type: functional; summary of the method: as §2
[12] = system: Actinomyces neuii subsp. anitratus; assay: Antimicrobial activity against Actinomyces neuii subsp. anitratus under anaerobic conditions after 44 hrs by CLSI-M11-47 protocol based agar dilution method; assay type: functional, Winkia neuii subsp. anitrata; details: Winkia neuii; summary of the method: as §1
[13] = system: Gemella sanguinis; assay: Antimicrobial activity against Gemella sanguinis under anaerobic conditions after 44 hrs by CLSI-M11-47 protocol based agar dilution method; assay type: functional; summary of the method: as §2
[14] = system: Prevotella oris; assay: Antimicrobial activity against Prevotella oris under anaerobic conditions after 44 hrs by CLSI-M11-47 protocol based agar dilution method; assay type: functional; details: Segatella oris; summary of the method: as §2
[15] = system: Bacteroides fragilis; assay: Antimicrobial activity against Bacteroides fragilis spp. under anaerobic conditions after 44 hrs by CLSI-M11-47 protocol based agar dilution method; assay type: functional; summary of the method: as §1
[16] = system: Peptostreptococcus stomatis; assay: Antimicrobial activity against Peptostreptococcus stomatis under anaerobic conditions after 44 hrs by CLSI-M11-47 protocol based agar dilution method; assay type: functional; summary of the method: as §2
[17] = system: Clostridium celerecrescens; assay: Antimicrobial activity against Clostridium celerecrescens under anaerobic conditions after 44 hrs by CLSI-M11-47 protocol based agar dilution method; assay type: functional; details: Lacrimispora celerecrescens; summary of the method: as §1
[18] = system: Clostridium subterminale; assay: Antimicrobial activity against Clostridium subterminale under anaerobic conditions after 44 hrs by CLSI-M11-47 protocol based agar dilution method; assay type: functional; summary of the method: as §1
[19] = system: Clostridium perfringens; assay: Antimicrobial activity against Clostridium perfringens under anaerobic conditions after 44 hrs by CLSI-M11-47 protocol based agar dilution method; assay type: functional
[20] = system: Bacteroides ovatus; assay: Antimicrobial activity against Bacteroides ovatus under anaerobic conditions after 44 hrs by CLSI-M11-47 protocol based agar dilution method; assay type: functional; summary of the method: as §1
[21] = system: Clostridium butyricum; assay: Antimicrobial activity against Clostridium butyricum under anaerobic conditions after 44 hrs by CLSI-M11-47 protocol based agar dilution method; assay type: functional
[22] = system: Prevotella disiens; assay: Antimicrobial activity against Prevotella disiens under anaerobic conditions after 44 hrs by CLSI-M11-47 protocol based agar dilution method; assay type: functional; summary of the method: as §2
[23] = system: Anaerococcus; assay: Antimicrobial activity against Anaerococcus sp. under anaerobic conditions after 44 hrs by CLSI-M11-47 protocol based agar dilution method; assay type: functional; summary of the method: as §1
[24] = system: Prevotella buccae; assay: Antimicrobial activity against Prevotella buccae under anaerobic conditions after 44 hrs by CLSI-M11-47 protocol based agar dilution method; assay type: functional; details: Segatella buccae; summary of the method: as §2
[25] = system: Anaerococcus lactolyticus; assay: Antimicrobial activity against Anaerococcus lactolyticus under anaerobic conditions after 44 hrs by CLSI-M11-47 protocol based agar dilution method; assay type: functional; summary of the method: as §1
[26] = system: Prevotella tannerae; assay: Antimicrobial activity against Prevotella tannerae under anaerobic conditions after 44 hrs by CLSI-M11-47 protocol based agar dilution method; assay type: functional; details: Alloprevotella tannerae; summary of the method: as §2
[27] = system: Parabacteroides distasonis; assay: Antimicrobial activity against Bacteroides distasonis under anaerobic conditions after 44 hrs by CLSI-M11-47 protocol based agar dilution method; assay type: functional; summary of the method: as §1
[28] = system: Anaerococcus tetradius; assay: Antimicrobial activity against Anaerococcus tetradius under anaerobic conditions after 44 hrs by CLSI-M11-47 protocol based agar dilution method; assay type: functional; summary of the method: as §1
[29] = system: Paeniclostridium sordellii; assay: Antimicrobial activity against Clostridium sordellii under anaerobic conditions after 44 hrs by CLSI-M11-47 protocol based agar dilution method; assay type: functional; details: Paraclostridium sordellii; summary of the method: as §1
[30] = system: Clostridium symbiosum; assay: Antimicrobial activity against Clostridium symbiosum under anaerobic conditions after 44 hrs by CLSI-M11-47 protocol based agar dilution method; assay type: functional; summary of the method: as §1
[31] = system: Lacrimispora sphenoides; assay: Antimicrobial activity against Clostridium sphenoides under anaerobic conditions after 44 hrs by CLSI-M11-47 protocol based agar dilution method; assay type: functional; summary of the method: as §1
[32] = system: Prevotella melaninogenica; assay: Antimicrobial activity against Prevotella melaninogenica under anaerobic conditions after 44 hrs by CLSI-M11-47 protocol based agar dilution method; assay type: functional; summary of the method: as §2

CCO/N=C(\C(=O)N[C@@H]1C(=O)N2C(C(=O)[O-])=C(Sc3nc(-c4cc[n+](C)cc4)cs3)CS[C@H]12)c1nsc(NP(=O)(O)O)n1 [CEFTAROLINE FOSAMIL]
MIC50 [1]: 0.5 µg/mL (≈ 0.73 µM) | MIC90 [1]: 16 µg/mL (≈ 23.4 µM) | MIC50 [2]: 2 µg/mL (≈ 2.92 µM) | MIC90 [2]: 32 µg/mL (≈ 46.7 µM) | MIC50 [3]: 0.015 µg/mL (≈ 0.0219 µM) | MIC90 [3]: 0.03 µg/mL (≈ 0.0438 µM) | MIC50 [4]: 0.015 µg/mL (≈ 0.0219 µM) | MIC90 [4]: 0.25 µg/mL (≈ 0.365 µM) | MIC50 [5]: 1 µg/mL (≈ 1.46 µM) | MIC90 [5]: 2 µg/mL (≈ 2.92 µM) | MIC50 [6]: 64 µg/mL (≈ 93.5 µM) | MIC90 [6]: > 64 µg/mL | MIC50 [7]: 16 µg/mL (≈ 23.4 µM) | MIC90 [7]: 64 µg/mL (≈ 93.5 µM) | MIC50 [8]: 0.03 µg/mL (≈ 0.0438 µM) | MIC90 [8]: 0.06 µg/mL (≈ 0.0876 µM) | MIC50 [9]: 0.5 µg/mL (≈ 0.73 µM) | MIC90 [9]: 16 µg/mL (≈ 23.4 µM) | MIC50 [10]: 0.06 µg/mL (≈ 0.0876 µM) | MIC90 [10]: 1 µg/mL (≈ 1.46 µM) | MIC50 [11]: 1 µg/mL (≈ 1.46 µM) | MIC90 [11]: 16 µg/mL (≈ 23.4 µM) | MIC50 [12]: 0.015 µg/mL (≈ 0.0219 µM) | MIC90 [12]: 0.25 µg/mL (≈ 0.365 µM) | MIC50 [13]: 0.06 µg/mL (≈ 0.0876 µM) | MIC90 [13]: 1 µg/mL (≈ 1.46 µM) | MIC50 [14]: 2 µg/mL (≈ 2.92 µM) | MIC90 [14]: 32 µg/mL (≈ 46.7 µM) | MIC50 [15]: 64 µg/mL (≈ 93.5 µM) | MIC90 [15]: > 64 µg/mL | MIC50 [16]: 0.5 µg/mL (≈ 0.73 µM) | MIC90 [16]: 4 µg/mL (≈ 5.84 µM) | MIC50 [17]: 0.5 µg/mL (≈ 0.73 µM) | MIC90 [17]: 16 µg/mL (≈ 23.4 µM) | MIC50 [18]: 0.5 µg/mL (≈ 0.73 µM) | MIC90 [18]: 16 µg/mL (≈ 23.4 µM) | MIC50 [19]: 0.125 µg/mL (≈ 0.183 µM) | MIC90 [19]: 0.25 µg/mL (≈ 0.365 µM) | MIC50 [20]: 64 µg/mL (≈ 93.5 µM) | MIC90 [20]: > 64 µg/mL | MIC50 [21]: 0.5 µg/mL (≈ 0.73 µM) | MIC90 [21]: 16 µg/mL (≈ 23.4 µM) | MIC50 [22]: 2 µg/mL (≈ 2.92 µM) | MIC90 [22]: 32 µg/mL (≈ 46.7 µM) | MIC50 [23]: 0.06 µg/mL (≈ 0.0876 µM) | MIC90 [23]: 1 µg/mL (≈ 1.46 µM) | MIC50 [24]: 0.5 µg/mL (≈ 0.73 µM) | MIC90 [24]: 64 µg/mL (≈ 93.5 µM) | MIC50 [25]: 0.06 µg/mL (≈ 0.0876 µM) | MIC90 [25]: 1 µg/mL (≈ 1.46 µM) | MIC50 [26]: 2 µg/mL (≈ 2.92 µM) | MIC90 [26]: 32 µg/mL (≈ 46.7 µM) | MIC50 [27]: 64 µg/mL (≈ 93.5 µM) | MIC90 [27]: > 64 µg/mL | MIC50 [28]: 0.03 µg/mL (≈ 0.0438 µM) | MIC90 [28]: 0.125 µg/mL (≈ 0.183 µM) | MIC50 [29]: 0.5 µg/mL (≈ 0.73 µM) | MIC90 [29]: 16 µg/mL (≈ 23.4 µM) | MIC50 [30]: 0.5 µg/mL (≈ 0.73 µM) | MIC90 [30]: 16 µg/mL (≈ 23.4 µM) | MIC50 [31]: 0.5 µg/mL (≈ 0.73 µM) | MIC90 [31]: 16 µg/mL (≈ 23.4 µM) | MIC50 [32]: 2 µg/mL (≈ 2.92 µM) | MIC90 [32]: 32 µg/mL (≈ 46.7 µM)

From ChEMBL document CHEMBL1255409, “In vitro activity of ceftaroline against 623 diverse strains of anaerobic bacteria” (2010)
